Columns and labels:
HepG2 = test: Antiproliferative activity against human HepG2 cells after 72 hrs by XTT assay; type: functional; conditions: HepG2, 72 h
How it was run: (§1)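 Cells were grown as monolayers in DMEM with 10% FBS, penicillin, streptomycin and amphotericin at 37 °C and 5% CO2. Plating was 5×10³ cells/well, with treatment for 72 h in 10% FBS medium, a medium change, then another day. XTT (1 mg/mL) plus PMS in serum-free medium was added for 4 h at 37 °C and read at 492 nm. Growth was taken as % of control (mean of n = 3). GI50 was taken from the linear portion of the curve as the 50% absorbance reduction.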

[1] = Antiproliferative activity against human Hep3B cells after 72 hrs by XTT assay; type: functional, Hep 3B2; how it was run: as §1
[2] = Antiproliferative activity against human HepG2(2.2.1) cells after 72 hrs by XTT assay; type: functional; conditions: HepG2, 72 h; how it was run: as §1
A549 [3] = test: Antiproliferative activity against human A549 cells after 72 hrs by XTT assay; type: functional; conditions: A549, 72 h; how it was run: as §1
[4] = Antiproliferative activity against human H1299 cells after 72 hrs by XTT assay; type: functional; conditions: NCI-H1299, 72 h; how it was run: as §1
[5] = Cytotoxicity against human MRC5 cells after 72 hrs by XTT assay; type: cell-based; how it was run: as §1
A549 [6] = test: Cell cycle arrest in human A549 cells assessed as accumulation at subG1 phase at 1.0 uM after 24 hrs by flow cytometry; type: functional
How it was run: (§2)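 A549 cells were exposed to DMSO or compound at 0.1, 1.0, 5.0 or 10.0 µM for 24 h. Cells were harvested, rinsed in PBS, fixed in 70% ethanol and stored at −20 °C. Staining used propidium iodide solution with 0.2 mg/mL RNase and 0.1% Triton X-100, at least 30 min at room temperature in the dark. Cell-cycle phases were read by flow cytometry.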

A549 [7] = test: Cell cycle arrest in human A549 cells assessed as accumulation at G1 phase at 1.0 uM after 24 hrs by flow cytometry; type: functional; how it was run: as §2
A549 [8] = test: Cell cycle arrest in human A549 cells assessed as accumulation at S phase at 1.0 uM after 24 hrs by flow cytometry; type: functional; how it was run: as §2
A549 [9] = test: Cell cycle arrest in human A549 cells assessed as accumulation at G2/M phase at 1.0 uM after 24 hrs by flow cytometry; type: functional; how it was run: as §2
A549 [10] = test: Cell cycle arrest in human A549 cells assessed as accumulation at subG1 phase at 5.0 uM after 24 hrs by flow cytometry; type: functional; how it was run: as §2
A549 [11] = test: Cell cycle arrest in human A549 cells assessed as accumulation at G1 phase at 5.0 uM after 24 hrs by flow cytometry; type: functional; how it was run: as §2
A549 [12] = test: Cell cycle arrest in human A549 cells assessed as accumulation at S phase at 5.0 uM after 24 hrs by flow cytometry; type: functional; how it was run: as §2
A549 [13] = test: Cell cycle arrest in human A549 cells assessed as accumulation at G2/M phase at 5.0 uM after 24 hrs by flow cytometry; type: functional; how it was run: as §2
A549 [14] = test: Cell cycle arrest in human A549 cells assessed as accumulation at subG1 phase at 10.0 uM after 24 hrs by flow cytometry; type: functional; how it was run: as §2
A549 [15] = test: Cell cycle arrest in human A549 cells assessed as accumulation at G1 phase at 10.0 uM after 24 hrs by flow cytometry; type: functional; how it was run: as §2
A549 [16] = test: Cell cycle arrest in human A549 cells assessed as accumulation at S phase at 10.0 uM after 24 hrs by flow cytometry; type: functional; how it was run: as §2
A549 [17] = test: Cell cycle arrest in human A549 cells assessed as accumulation at G2/M phase at 10.0 uM after 24 hrs by flow cytometry; type: functional; how it was run: as §2

Row | SMILES | GI50 (HepG2) | GI50 [1] | GI50 [2] | GI50 (A549 [3]) | GI50 [4] | GI50 at 72 h [5] | Activity (A549 [6]) | Activity (A549 [7]) | Activity (A549 [8]) | Activity (A549 [9]) | Activity (A549 [10]) | Activity (A549 [11]) | Activity (A549 [12]) | Activity (A549 [13]) | Activity (A549 [14]) | Activity (A549 [15]) | Activity (A549 [16]) | Activity (A549 [17])
1 | O=C1c2cc(O)ccc2-c2c(-c3ccc(OCCN4CCCCC4)cc3)nc3ccccc3c21 | 4.3 µM | 5.4 µM | 6.4 µM | 5.06 µM | 6.55 µM | 3.1 µM | – | – | – | – | – | – | – | – | – | – | – | –
2 | O=C1c2cc(OCCN3CCCCC3)ccc2-c2c(-c3ccc(OCCN4CCCCC4)cc3)nc3ccc(F)cc3c21 | 2.82 µM | 0.66 µM | 3 µM | 6.24 µM | 0.79 µM | 4.52 µM | – | – | – | – | – | – | – | – | – | – | – | –
3 | O=C1c2cc(OCCN3CCCC3)ccc2-c2c(-c3ccc(OCCN4CCCC4)cc3)nc3ccccc3c21 | 4.03 µM | 3.46 µM | 6.15 µM | 3.75 µM | 6.95 µM | 5.31 µM | – | – | – | – | – | – | – | – | – | – | – | –
4 | COc1ccc(-c2nc3ccc(OC)cc3c3c2-c2ccc(OC)cc2C3=O)cc1 | > 10 µM | 12.5 µM | > 10 µM | > 10 µM | 7.84 µM | 10.2 µM | 0.9% | 78.2% | 13.2% | 8.6% | 1% | 77.9% | 14.3% | 7.8% | 1% | 76.9% | 14.7% | 8.4%
5 | O=C1c2cc(OCCN3CCCC3)ccc2-c2c(-c3ccc(OCCN4CCCC4)cc3)nc3ccc(F)cc3c21 | 4.92 µM | 6.24 µM | 6.11 µM | 6.23 µM | 4.3 µM | 5.15 µM | – | – | – | – | – | – | – | – | – | – | – | –
6 | CN(C)CCCOc1ccc(-c2nc3ccc(F)cc3c3c2-c2ccc(OCCCN(C)C)cc2C3=O)cc1 | 0.61 µM | 0.67 µM | 0.59 µM | 3.67 µM | 0.72 µM | 1.86 µM | – | – | – | – | – | – | – | – | – | – | – | –
7 | CC[C@@]1(O)C(=O)OCc2c1cc1n(c2=O)Cc2cc3c(CN(C)C)c(O)ccc3nc2-1 [TOPOTECAN] | 3.83 µM | 0.22 µM | 4.95 µM | 5.98 µM | > 10 µM | 4.25 µM | – | – | – | – | – | – | – | – | – | – | – | –
8 | O=C1c2cc(O)ccc2-c2c(-c3ccc(OCCN4CCCCC4)cc3)nc3ccc(F)cc3c21 | 4.78 µM | 6.61 µM | 6.03 µM | 6 µM | 5.32 µM | 5.91 µM | – | – | – | – | – | – | – | – | – | – | – | –
9 | O=C1c2cc(O)ccc2-c2c(-c3ccc(OCCN4CCCC4)cc3)nc3ccccc3c21 | 4.28 µM | 3.4 µM | 6.06 µM | 4.33 µM | 7.05 µM | 3.16 µM | – | – | – | – | – | – | – | – | – | – | – | –
10 | O=C1c2cc(O)ccc2-c2c(-c3ccc(OCCN4CCCC4)cc3)nc3ccc(F)cc3c21 | 6.1 µM | 6.34 µM | 5.69 µM | 6.63 µM | 5.25 µM | 6.02 µM | – | – | – | – | – | – | – | – | – | – | – | –
11 | COc1ccc(-c2nc3ccc(F)cc3c3c2-c2ccc(OC)cc2C3=O)cc1 | > 10 µM | > 10 µM | > 10 µM | > 10 µM | 6.44 µM | > 10 µM | – | – | – | – | – | – | – | – | – | – | – | –
12 | O=C1c2cc(O)ccc2-c2c(-c3ccc(O)cc3)nc3ccc(O)cc3c21 | 5.51 µM | 12.2 µM | 6.61 µM | 4.98 µM | 10.4 µM | 10.3 µM | – | – | – | – | – | – | – | – | – | – | – | –
13 | CN(C)CCCOc1ccc(-c2nc3ccccc3c3c2-c2ccc(O)cc2C3=O)cc1 | 5.59 µM | 5.34 µM | 6.82 µM | 5.87 µM | 6.39 µM | 4.61 µM | – | – | – | – | – | – | – | – | – | – | – | –
14 | O=C1c2cc(OCCN3CCCCC3)ccc2-c2c(-c3ccc(OCCN4CCCCC4)cc3)nc3ccc(OCCN4CCCCC4)cc3c21 | 0.7 µM | 5.02 µM | 6.07 µM | 0.81 µM | 6.26 µM | 4.64 µM | – | – | – | – | – | – | – | – | – | – | – | –
15 | O=C1c2cc(OCCN3CCCCC3)ccc2-c2c(-c3ccc(OCCN4CCCCC4)cc3)nc3ccccc3c21 | 4.32 µM | 1.35 µM | 6.24 µM | 5.68 µM | 6.38 µM | 4.34 µM | – | – | – | – | – | – | – | – | – | – | – | –
16 | O=C1c2cc(OCCN3CCCC3)ccc2-c2c(-c3ccc(OCCN4CCCC4)cc3)nc3ccc(OCCN4CCCC4)cc3c21 | 0.62 µM | 1.73 µM | 3.44 µM | 0.67 µM | 0.37 µM | 0.71 µM | – | – | – | – | – | – | – | – | – | – | – | –
17 | COc1ccc(-c2nc3ccccc3c3c2-c2ccc(OC)cc2C3=O)cc1 | > 10 µM | > 10 µM | > 10 µM | > 10 µM | > 10 µM | > 10 µM | – | – | – | – | – | – | – | – | – | – | – | –
18 | O=C1c2cc(O)ccc2-c2c(-c3ccc(O)cc3)nc3ccccc3c21 | 9.12 µM | > 10 µM | > 10 µM | > 10 µM | > 10 µM | > 10 µM | – | – | – | – | – | – | – | – | – | – | – | –
19 | O=C1c2cc(O)ccc2-c2c(-c3ccc(O)cc3)nc3ccc(F)cc3c21 | > 10 µM | 9.01 µM | > 10 µM | > 10 µM | 5.88 µM | > 10 µM | – | – | – | – | – | – | – | – | – | – | – | –
20 | CN(C)CCCOc1ccc(-c2nc3ccccc3c3c2-c2ccc(OCCCN(C)C)cc2C3=O)cc1 | 4.35 µM | 3.05 µM | 5.39 µM | 3.07 µM | 5.35 µM | 3.68 µM | – | – | – | – | – | – | – | – | – | – | – | –
21 | CN(C)CCCOc1ccc(-c2nc3ccc(F)cc3c3c2-c2ccc(O)cc2C3=O)cc1 | 5.92 µM | 6.72 µM | 5.62 µM | 6.35 µM | 6.13 µM | 4.75 µM | – | – | – | – | – | – | – | – | – | – | – | –
22 | CCc1c2c(nc3ccc(OC(=O)N4CCC(N5CCCCC5)CC4)cc13)-c1cc3c(c(=O)n1C2)COC(=O)[C@]3(O)CC [IRINOTECAN] | 5.94 µM | 4.73 µM | > 10 µM | > 10 µM | > 10 µM | 77.5 µM | – | – | – | – | – | – | – | – | – | – | – | –
